The structures appear in SMILES notation. In brackets after ≈: the same amount, converted by molar mass.

The test system of one assay is Citrobacter freundii. Put plainly: In vitro antibacterial activity against Citrobacter freundii BS 16. Type of assay: functional. In outline:
(§1)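 Serial 2-fold dilutions in the NCCLS broth microdilution method for aerobic nonfastidious organisms, with an 18-h incubation. The value is reported as the minimum inhibitory concentration (MIC).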

Assay [1] concerns Escherichia coli. Put plainly: In vivo activity in murine against Escherichia coli 257 infection after sc administration. Type of assay: functional. The conditions noted are these: Escherichia coli, sc; read-out: ED50. In outline: (§2)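 Mouse protection test in CD1 Swiss albino mice (18–20 g). Mice were infected intraperitoneally with 0.5 mL of a diluted bacterial suspension, then treated within 5 min with one 1.0 mL subcutaneous dose at the dorsal base of the neck. Doses ranged from 0.05 to 250 mg/kg, with six mice per group. ED50 was calculated by the Reed–Muench method.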

The subject of assay [2] is Enterobacter cloacae. Put plainly: In vivo activity in murine against Enterobacter cloacae 5699 infection after sc administration. In kind it is functional. In outline:
as §2

The test system of assay [3] is Escherichia coli. Put plainly: Antibacterial activity against Escherichia coli DC-O. Type of assay: functional. In outline: as §1
The subject of assay [4] is Escherichia coli. Put plainly: Concentration required for 90% inhibition against 60 kDa penicillin-binding protein 3 binding using [14C]-Pen G as the radioligand. Summed up: (§3)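 Solubilized membranes from sonicated E. coli DC-0 were used. PBP binding was measured as inhibition of [14C]penicillin G binding to each PBP.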
In assay [5] the target is T1, Peptidoglycan D,D-transpeptidase MrdA (Escherichia coli K-12) (UniProt P0AD65).
T1 sequence (whole entry): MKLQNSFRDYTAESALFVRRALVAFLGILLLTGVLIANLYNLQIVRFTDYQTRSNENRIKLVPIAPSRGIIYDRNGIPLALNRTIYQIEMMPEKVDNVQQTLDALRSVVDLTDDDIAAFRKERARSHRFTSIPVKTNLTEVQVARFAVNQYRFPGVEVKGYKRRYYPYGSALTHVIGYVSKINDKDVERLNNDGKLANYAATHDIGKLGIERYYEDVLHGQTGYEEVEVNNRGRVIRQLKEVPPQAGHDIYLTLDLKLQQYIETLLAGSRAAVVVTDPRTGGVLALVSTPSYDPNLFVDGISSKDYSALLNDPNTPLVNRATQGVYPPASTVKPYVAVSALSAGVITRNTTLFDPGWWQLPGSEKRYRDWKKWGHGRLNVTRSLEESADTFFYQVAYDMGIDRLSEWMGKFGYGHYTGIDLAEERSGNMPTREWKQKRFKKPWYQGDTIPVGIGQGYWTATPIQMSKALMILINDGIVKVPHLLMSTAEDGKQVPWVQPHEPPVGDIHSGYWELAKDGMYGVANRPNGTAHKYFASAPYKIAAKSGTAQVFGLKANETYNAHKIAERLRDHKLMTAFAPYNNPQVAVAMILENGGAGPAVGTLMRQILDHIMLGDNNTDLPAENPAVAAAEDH
Put plainly: Concentration required for 90% inhibition against 66 kDa penicillin-binding protein 2 binding using [14C]-Pen G as the radioligand. Summed up: as §3

Another assay deals with Serratia marcescens. Put plainly: In vitro antibacterial activity against Serratia marcescens SM. Type of assay: functional. In outline:
as §1

The test system of a further assay is Streptococcus pneumoniae. Put plainly: In vitro antibacterial activity against Streptococcus pneumoniae 6301. In kind it is functional. Summed up:
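Broth macrodilution with serial 2-fold dilutions in cation-supplemented Mueller-Hinton broth containing 10% goat serum. The value is reported as the MIC.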

For assay [6], the system named is Enterobacter cloacae. Put plainly: In vitro antibacterial activity against Enterobacter cloacae P99. Type of assay: functional. Summed up: as §1

The term MIC denotes the smallest concentration in the dilution series that meets the test's criterion for growth inhibition. The low end stands for greater potency, the high end for weaker potency. As usually defined, the ED50 is the dose at which the effect has come halfway, by size or by number of responders. As for `CC(C)(O/N=C(\C(=O)N[C@@H]1C(=O)N2C(C(=O)[O-])=C(C[N+]3(C)CCN(c4c(F)cc5c(=O)c(C(=O)O)cn(CCF)c5c4F)CC3)CS[C@H]12)c1csc(N)n1)C(=O)O`, the MIC against Citrobacter freundii was found to be 2 µg/mL (≈ 2.39 µM); against Escherichia coli [3], 0.2 µg/mL (≈ 0.239 µM); in the assay with Serratia marcescens it was 1 µg/mL (≈ 1.19 µM); against Streptococcus pneumoniae, 0.5 µg/mL (≈ 0.597 µM); in the assay with Enterobacter cloacae [6], 1 µg/mL (≈ 1.19 µM). Moreover, the ED50 in the assay on Escherichia coli [1] was 0.28 mg/kg; in the assay on Enterobacter cloacae [2], less than 5 mg/kg. Further, the figures for the Concentration (in the assay on Escherichia coli [4]; in assay [5]) were 0.1 µg/mL and 100 µg/mL, respectively.

For the origin of these results see ChEMBL document CHEMBL1125894, “Dual-action cephalosporins: cephalosporin 3'-quaternary ammonium quinolones” (1991).
